The source made the active and inactive calls. The calls are words filed in the database; no cut-off is given here.
Assays:
A549 [1] = assay: Upregulation of CDKN2A mRNA expression in human A549 cells at 5 uM incubated for 48 hrs by qRT-PCR analysis; assay type: functional, cell-based
How it was run: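 A549 cells treated 48 h. Trizol RNA extraction, reverse transcription, SYBR qPCR (95 °C 30 s; 40 cycles of 95 °C 6 s, 60 °C 20 s). mRNA normalized to DMSO-treated cells; mean ± SD of three independent experiments.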

[2] = target: T1, Protein cereblon/Histone-lysine N-methyltransferase EZH2 (Homo sapiens) (UniProt Q15910+Q96SW2); assay: PROTAC activity at CRBN E3 ligase/EZH2 in PRC2 complex in human WSUDLCL2 cells assessed as induction of EZH2 degradation by measuring reduction in EZH2 protein level at 1 uM measured up to 2 hrs by Western blot analysis; assay type: cell-based; settings: time hrs <=2
T1 sequence (Q15910 whole entry, looked up): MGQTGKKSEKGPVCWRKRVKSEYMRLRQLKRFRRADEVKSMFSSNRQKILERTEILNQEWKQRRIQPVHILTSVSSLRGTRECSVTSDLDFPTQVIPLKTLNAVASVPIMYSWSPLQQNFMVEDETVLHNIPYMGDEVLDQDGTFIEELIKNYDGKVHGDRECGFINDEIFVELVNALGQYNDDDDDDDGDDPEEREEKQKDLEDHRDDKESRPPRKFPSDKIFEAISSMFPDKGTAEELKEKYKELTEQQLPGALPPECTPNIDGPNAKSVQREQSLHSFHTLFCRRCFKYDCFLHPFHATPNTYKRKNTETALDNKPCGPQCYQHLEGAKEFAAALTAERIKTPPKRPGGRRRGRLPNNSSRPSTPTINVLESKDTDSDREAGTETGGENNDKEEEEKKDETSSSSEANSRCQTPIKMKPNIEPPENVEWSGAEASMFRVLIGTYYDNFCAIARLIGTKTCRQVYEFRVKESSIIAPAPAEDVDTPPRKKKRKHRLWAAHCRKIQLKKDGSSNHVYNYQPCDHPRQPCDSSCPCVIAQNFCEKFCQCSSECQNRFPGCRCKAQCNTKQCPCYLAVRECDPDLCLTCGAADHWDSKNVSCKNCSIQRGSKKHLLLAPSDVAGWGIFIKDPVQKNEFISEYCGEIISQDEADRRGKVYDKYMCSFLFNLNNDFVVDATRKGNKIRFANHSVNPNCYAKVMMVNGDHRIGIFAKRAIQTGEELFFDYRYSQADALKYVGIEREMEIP
T1 sequence (Q96SW2 whole entry, looked up): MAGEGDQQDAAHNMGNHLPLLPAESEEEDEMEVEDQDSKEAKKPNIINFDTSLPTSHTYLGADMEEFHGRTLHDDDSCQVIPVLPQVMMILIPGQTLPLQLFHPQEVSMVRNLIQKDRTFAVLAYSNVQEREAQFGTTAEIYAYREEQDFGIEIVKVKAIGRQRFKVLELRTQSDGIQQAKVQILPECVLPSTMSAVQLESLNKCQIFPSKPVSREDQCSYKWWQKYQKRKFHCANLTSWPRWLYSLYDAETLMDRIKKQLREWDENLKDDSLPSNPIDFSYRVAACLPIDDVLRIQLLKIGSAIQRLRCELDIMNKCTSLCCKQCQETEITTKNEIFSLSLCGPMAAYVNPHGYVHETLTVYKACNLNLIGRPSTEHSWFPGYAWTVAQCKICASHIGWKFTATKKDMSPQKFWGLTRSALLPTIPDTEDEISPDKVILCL

[3] = target: T1, Protein cereblon/Histone-lysine N-methyltransferase EZH2 (Homo sapiens); assay: PROTAC activity at CRBN E3 ligase/EZH2 in PRC2 complex in human SU-DHL-6 cells assessed as induction of EED degradation by measuring reduction in EED protein level at 1 uM incubated for 48 hrs by Western blot analysis; assay type: cell-based
How it was run: (§1)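 Cells cultured in DMEM or RPMI 1640 with 10% FBS and 1% penicillin-streptomycin, 37 °C, 5% CO2; exposed to 1 μM compound for 48 h. Lysates run on SDS-PAGE and transferred to nitrocellulose. Blocked 2 h in 5% skim milk, primary antibody overnight at 4 °C, then secondary antibody. Chemiluminescent detection of PRC2 subunits and H3K27me3.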

[4] = target: T1, Protein cereblon/Histone-lysine N-methyltransferase EZH2 (Homo sapiens); assay: PROTAC activity at CRBN E3 ligase/EZH2 in PRC2 complex in human WSUDLCL2 cells assessed as effect on EED mRNA expression at 1 uM incubated for 48 hrs by RT-qPCR analysis; assay type: cell-based
How it was run: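 WSU-DLCL-2 cells treated 48 h with 1 μM compound. Total RNA extracted with Trizol and reverse-transcribed. SYBR qPCR run as 95 °C 30 s, then 40 cycles of 95 °C 6 s and 60 °C 20 s. PRC2 subunit mRNA normalized to the DMSO-treated group; mean SD, t-test.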

WSUDLCL2 [5] = assay: Effect on Histone H3 methylation in human WSUDLCL2 cells assessed as reduction in H3K9me3 levels at upto 10 uM incubated for 48 hrs by Western blot analysis; assay type: functional, cell-based; settings: dose microM <=10, time 48.0 hrs
How it was run: (§2)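 Lysates run on SDS-PAGE and transferred to nitrocellulose. Membranes blocked with 5% skim milk for 2 h, primary antibody applied overnight at 4 °C, then secondary antibody and chemiluminescent detection of histone H3 methylation marks.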

WSUDLCL2 [6] = assay: Inhibition of PRC2 in human WSUDLCL2 cells assessed as suppression H3K27 dimethylation incubated for 48 hrs by Western blot analysis; assay type: cell-based; how it was run: as §2
[7] = target: T1, Protein cereblon/Histone-lysine N-methyltransferase EZH2 (Homo sapiens); assay: PROTAC activity at CRBN E3 ligase/EZH2 in PRC2 complex in human WSUDLCL2 cells assessed as induction of RbAp48 degradation at 1 uM incubated for 48 hrs by Western blot analysis relative to control; assay type: cell-based
How it was run: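 WSU-DLCL-2 cells treated 48 h (1 μM for the single-concentration screen), lysed; SDS-PAGE, nitrocellulose transfer, 5% milk block, primary antibody 4 °C overnight, chemiluminescence. Bands quantified by densitometry, normalized to GAPDH, expressed relative to DMSO-treated cells; mean ± SD of three independent experiments, t-test.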

[8] = target: T1, Protein cereblon/Histone-lysine N-methyltransferase EZH2 (Homo sapiens); assay: PROTAC activity at CRBN E3 ligase/EZH2 in PRC2 complex in human LNCaP cells assessed as induction of SUZ12 degradation by measuring reduction in SUZ12 protein level at 1 uM incubated for 48 hrs by Western blot analysis; assay type: cell-based; how it was run: as §1
A549 [9] = assay: Antiproliferative activity against EZH2-knockdown human A549 cells assessed as inhibition of cell growth at 10 uM treated for 9 days by optical microscopic analysis; assay type: functional, cell-based; settings: time 9.0 day
How it was run: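 Cells seeded at 5 × 10³ per well, grown 24 h, then exposed to compound at 10 μM for 9 days with medium refreshed. Cells were photographed and counted on days 1, 3, 5, 7 and 9. For lines 1-2, EZH2-targeting or control shRNA was induced in the cells. Mean SD of three independent experiments; t-test against control.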

WSUDLCL2 [10] = assay: Inhibition of PRC2 in human WSUDLCL2 cells assessed as suppression H3K27 dimethylation at 10 uM incubated for 48 hrs by Western blot analysis; assay type: cell-based; how it was run: as §2
[11] = target: T1, Protein cereblon/Histone-lysine N-methyltransferase EZH2 (Homo sapiens); assay: PROTAC activity at CRBN E3 ligase/EZH2 in PRC2 complex in human SK-OV-3 cells assessed as reduction in H3K27me3 level at 1 uM incubated for 48 hrs by Western blot analysis; assay type: cell-based; how it was run: as §1
[12] = target: T1, Protein cereblon/Histone-lysine N-methyltransferase EZH2 (Homo sapiens); assay: PROTAC activity at CRBN E3 ligase/EZH2 in PRC2 complex in human WSUDLCL2 cells assessed as reduction in H3K27me3 protein level at 1 uM measured after 48 to 72 hrs by Western blot analysis; assay type: cell-based; settings: time 48-72 hrs
MDA-MB-468 = assay: Downregulation of CENPK mRNA expression in human MDA-MB-468 cells at 10 uM incubated for 48 hrs by qRT-PCR analysis; assay type: functional, cell-based
How it was run: (§3)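 Cells treated 48 h. Total RNA extracted with Trizol, reverse-transcribed, and SYBR RT-qPCR run: 95 °C 30 s, then 40 cycles of 95 °C 6 s and 60 °C 20 s. mRNA normalized to the DMSO-treated group. Mean SD of three independent experiments, t-test versus DMSO.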

[13] = target: T1, Protein cereblon/Histone-lysine N-methyltransferase EZH2 (Homo sapiens); assay: PROTAC activity at CRBN E3 ligase/EZH2 in PRC2 complex in human WSUDLCL2 cells assessed as induction of EED degradation at 1 uM measured up to 2 hrs by Western blot analysis; assay type: cell-based; settings: time hrs <=2
[14] = target: T1, Protein cereblon/Histone-lysine N-methyltransferase EZH2 (Homo sapiens); assay: PROTAC activity at CRBN E3 ligase/EZH2 in PRC2 complex in human SU-DHL-6 cells assessed as induction of RbAp48 degradation by measuring reduction in RbAp48 protein level at 1 uM incubated for 48 hrs by Western blot analysis; assay type: cell-based; how it was run: as §1
A549 [15] = assay: Downregulation of CHEK1 mRNA expression in human A549 cells at 10 uM incubated for 48 hrs by qRT-PCR analysis; assay type: functional, cell-based; how it was run: as §3
[16] = target: T1, Protein cereblon/Histone-lysine N-methyltransferase EZH2 (Homo sapiens); assay: PROTAC activity at CRBN E3 ligase/EZH2 in PRC2 complex in human LNCaP cells assessed as reduction in H3K27me3 level at 1 uM incubated for 48 hrs by Western blot analysis; assay type: cell-based; how it was run: as §1
[17] = target: T1, Protein cereblon/Histone-lysine N-methyltransferase EZH2 (Homo sapiens); assay: PROTAC activity at CRBN E3 ligase/EZH2 in PRC2 complex in human WSUDLCL2 cells assessed as downregulation of SUZ12 expression at 1 uM pretreated with MLN4924 for 4 hrs followed by compound addition and measured after 48 hrs by Western blot analysis; assay type: cell-based
How it was run: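 WSU-DLCL-2 cells pretreated 4 h with the named inhibitor, then compound added and incubated a further 48 h. EZH2, SUZ12, EED and RbAp48 measured by western blot (nitrocellulose transfer, skim-milk block, primary antibody overnight at 4 °C, chemiluminescent detection).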

[18] = target: T1, Protein cereblon/Histone-lysine N-methyltransferase EZH2 (Homo sapiens); assay: PROTAC activity at CRBN E3 ligase/EZH2 in PRC2 complex in human SU-DHL-6 cells assessed as induction of EZH2 degradation by measuring reduction in EZH2 protein level at 1 uM incubated for 48 hrs by Western blot analysis; assay type: cell-based; how it was run: as §1

Q: With `CCN(c1cc(-c2ccc(CN3CCN(CCCCCCCOc4cccc5c4C(=O)N(C4CCC(=O)NC4=O)C5=O)CC3)cc2)cc(C(=O)NCc2c(C)cc(C)[nH]c2=O)c1C)C1CCOCC1` (centres undefined) as the compound, how does the Activity (A549 [1]) read?
A: The Activity was “Active”.

Q: And the Activity [2]?
A: The Activity was “Active”.

Q: And the Activity [3]?
A: Its Activity is “Active”.

Q: And the Activity [4]?
A: Its Activity is “inactive”.

Q: What about the Activity (WSUDLCL2 [5]) of the same compound?
A: Its Activity is “inactive”.

Q: And the inhibition (WSUDLCL2 [6])?
A: The inhibition was “Dose-Dependent Effect”.

Q: And the Activity [7]?
A: Its Activity is 74%.

Q: And the Activity [8]?
A: The Activity was “Active”.

Q: And the Activity (A549 [9])?
A: Its Activity is “Active”.

Q: And the inhibition (WSUDLCL2 [10])?
A: Its inhibition is “Active”.

Q: What about the Activity [11] of the same compound?
A: Its Activity is “Active”.

Q: And the Activity [12]?
A: The Activity was “Active”.

Q: And the Activity (MDA-MB-468)?
A: Its Activity is “Active”.

Q: And the Activity [13]?
A: Its Activity is “inactive”.

Q: What about the Activity [14] of the same compound?
A: Its Activity is “Active”.

Q: And the Activity (A549 [15])?
A: Its Activity is “Active”.

Q: What about the Activity [16] of the same compound?
A: Its Activity is “Active”.

Q: What about the Activity [17] of the same compound?
A: Its Activity is “inactive”.

Q: And the Activity [18]?
A: Its Activity is “Active”.

From ChEMBL document CHEMBL5038571, “Design and Synthesis of EZH2-Based PROTACs to Degrade the PRC2 Complex for Targeting the Noncatalytic Activity of EZH2” (J Med Chem, 2021)
